We go through 72 compounds from ChEMBL document CHEMBL4513216, “Probing the Open Global Health Chemical Diversity Library for Multistage-Active Starting Points for Next-Generation Antimalarials” (ACS Infect Dis, 2020).

The data set can be described thus: Toxicity liver stage against HepG2, at 10uM. Type of data set: cell-based. On the set-up: test concentration 10 uM, cell line HepG2-A16-CD81EGFP. Conditions: human, HepG2-A16-CD81EGFP cells; read-out: INHIBITION
In a few lines:
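Uninfected HepG2-A16-CD81EGFP cells, 3 × 10^3 per well, 1536-well, plated on prespotted compound at 10 μM final, parasite-free screening media added to match infected plates; puromycin 10 μM positive, DMSO 0.5% negative; run in parallel with 48 h PbLuc assay at 37 °C, 5% CO2; viability by CellTiter-Glo luminescence, normalized to controls.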
As to `N#Cc1c2n(c3c(=O)[nH]cnc13)CCCC2`, the cytotoxicity at 10 µM was 2.45%.

In the case of `COCCNC(=O)C1CC(=O)N(c2n[nH]c3cccc(F)c23)C1` (configuration not stated), the cytotoxicity at 10 µM came out at 3.23%.

As for `O=C(c1nnn(-c2ccc(Cl)cc2)n1)N(CCO)Cc1ccccc1`, the cytotoxicity at 10 µM was -1.9%.

For `O=C(c1cnccn1)N1CC(S(=O)(=O)c2ccc(Cl)cc2)C1`, the cytotoxicity at 10 µM is -2.3%.

As for `CCN(C)C(=O)c1cc(-c2cn(C(C)C)cn2)n2ccccc12`, the cytotoxicity at 10 µM is -1.16%.

On to `CN1C(=O)CC2(CCNCC2)c2ccccc21`, for which the cytotoxicity at 10 µM is -3.92%.

Regarding `Cn1cccc1CNC(=O)CCCc1nnc2ccccn12`, the cytotoxicity at 10 µM was -5.77%.

Regarding `O=C(c1cn(-c2cc(N3CCOCC3)ncn2)cn1)N1CCSCC1`, the cytotoxicity at 10 µM is -18.3%.

As for `Cc1cccc(CS(=O)(=O)NCC(O)Cc2ccccc2)c1` (configuration not stated), the cytotoxicity at 10 µM was -19.5%.

On to `O=C(NCCc1ccccc1)C1CCCN(c2ccc3nncn3n2)C1` (configuration not stated), for which the cytotoxicity at 10 µM was found to be 25.9%.

Turning to `O=C(O)c1cc2c(nc1O)CC(c1cccc(Cl)c1)CC2=O` (configuration not stated), the cytotoxicity at 10 µM is 9.56%.

In the case of `CC(C)n1cc(N2CC(C(=O)N3CCC(C(N)=O)CC3)CC2=O)cn1` (configuration not stated), the cytotoxicity at 10 µM was -4.51%.

`COCCCNC(=O)c1cc(C(C)C)nc(N2CCCC2)n1`: the cytotoxicity at 10 µM was 6.5%.

As to `Cc1nc(C(=O)N2CCOC(Cc3ccc(F)cc3)C2)co1` (configuration not stated), the cytotoxicity at 10 µM was -1.39%.

As to `Fc1ccccc1CN1CCC(c2noc(-c3ccccn3)n2)CC1`, the cytotoxicity at 10 µM was -1.39%.

Turning to `COc1cccc(-c2ccnc(C3CCNCC3)c2)c1`, the cytotoxicity at 10 µM was 56.4%.

`O=c1c(Cc2ccccc2)c(O)ccn1Cc1cccs1`: the cytotoxicity at 10 µM was 10.2%.

`O=C(COC1CCCCC1)Nc1ccn(Cc2cccnc2)n1`: the cytotoxicity at 10 µM worked out at 5.17%.

With `CCc1ccc(C(NC(=O)CCS(C)(=O)=O)C(C)(C)C)o1` (configuration not stated), the cytotoxicity at 10 µM was -3.58%.

Consider `Cc1nc2cc(F)cc(C(=O)N3CCN(CCO)CC3)c2nc1C`, for which the cytotoxicity at 10 µM is -3.31%.

Regarding `Clc1cncc(N2CCN(Cc3ccon3)CC2)n1`, the cytotoxicity at 10 µM worked out at 6.94%.

On to `Cc1nc(CN2CCc3ccc(S(N)(=O)=O)cc32)oc1C`, for which the cytotoxicity at 10 µM was found to be 2.63%.

For the compound `CN(CCOCC1CC1)C(=O)Nc1ccc(C#N)c(Cl)c1`, the cytotoxicity at 10 µM was -11.1%.

With `CCc1ccc(C(=O)N2CCCCC2CNS(C)(=O)=O)o1` (configuration not stated), the cytotoxicity at 10 µM is -0.95%.

On to `COc1ccc(Cl)cc1CCNC(=O)NCc1ccncc1`, for which the cytotoxicity at 10 µM was determined as 2.53%.

As to `Cc1cc(C[S+]([O-])Cc2ccccc2C)no1` (configuration not stated), the cytotoxicity at 10 µM amounted to 9.13%.

On to `O=C1CCCN1CCN1CCCC(c2ccn[nH]2)C1` (configuration not stated), for which the cytotoxicity at 10 µM was -16.7%.

Consider `Cc1nnc(-c2ccc(C(=O)Nc3ccnc(N(C)C)n3)cc2)o1`, for which the cytotoxicity at 10 µM was -1.01%.

Take `Cc1cc(NC(=O)[C@H]2CCCCN2C(=O)OC(C)(C)C)no1`: the cytotoxicity at 10 µM was -1.48%.

As for `Cc1cc(C)c2c(OCC(=O)NCC(O)C(F)(F)F)nn(C)c2n1` (configuration not stated), the cytotoxicity at 10 µM turned out to be 1.3%.

As for `CC(C)C(C)(O)CNc1cccc(F)c1C#N` (configuration not stated), the cytotoxicity at 10 µM was -8.87%.

Turning to `COc1ccc(N(Cc2ccco2)C(=O)COC(C)C)cc1F`, the cytotoxicity at 10 µM was -1.63%.

Turning to `O=C(c1cc[nH]n1)N(Cc1ccc(F)cc1)CC1CC1`, the cytotoxicity at 10 µM is -10.8%.

Regarding `OCCn1nnnc1Cc1ccc(Br)cc1`, the cytotoxicity at 10 µM came to 1.54%.

For the compound `CNS(=O)(=O)CCCN1CCCN(Cc2ccccc2)CC1C` (configuration not stated), the cytotoxicity at 10 µM turned out to be 9.77%.

For `COc1cccc2c1CCN(C(=O)NCCc1nccn1C)C2`, the cytotoxicity at 10 µM was 2.38%.

In the case of `N#Cc1ccnc(N2CCN(Cc3cccc(F)c3)CC2)c1`, the cytotoxicity at 10 µM stood at 0.795%.

`CCOc1cccc(C(C)NC(=O)N2CCC(C(N)=O)CC2)c1` (configuration not stated): the cytotoxicity at 10 µM was -2.95%.

In the case of `COc1ccc(NC(=O)NC(C)(C)c2noc(C)n2)cc1`, the cytotoxicity at 10 µM is -3.42%.

Turning to `Cc1cc(C)c(C(=O)N2CCN(c3ncccc3C#N)CC2)c(=O)[nH]1`, the cytotoxicity at 10 µM was -3.28%.

For the compound `CCN(CC)c1ncccc1CNC(=O)c1cnn(CC)c1`, the cytotoxicity at 10 µM is -8.2%.

Take `CCCOCCN1CCN(c2ncnc3[nH]ccc23)CC1`: the cytotoxicity at 10 µM is -6.67%.

Regarding `O=C(c1ccc2ccccc2c1)C1CCCN(C(=O)Cn2cnnn2)C1` (configuration not stated), the cytotoxicity at 10 µM is 1.54%.

Consider `CCC1(C(=O)O)CCCN(CCOCc2ccccc2)C1` (configuration not stated), for which the cytotoxicity at 10 µM turned out to be 7.33%.

As to `Cn1ccnc1-c1cn(CCCc2nnc(N)s2)nn1`, the cytotoxicity at 10 µM came to 10%.

For the compound `O=C1CCC2(CCN(Cc3cscn3)CC2)CN1CC1CCCO1` (configuration not stated), the cytotoxicity at 10 µM was -5.5%.

On to `COCC(=O)N(Cc1cccnc1)CC1CCN(C2CCCC2)CC1`, for which the cytotoxicity at 10 µM amounted to 1.49%.

For the compound `O=C(O)[C@@H]1CN(C(=O)CCN2CCCCC2)C[C@H]1c1ccccc1`, the cytotoxicity at 10 µM was found to be 1.25%.

As to `CCCn1cc(-c2cc(-c3ccoc3)c(C#N)c(N)n2)c(C)n1`, the cytotoxicity at 10 µM turned out to be 5.48%.

Turning to `Fc1ccc(C2(c3noc(CCN4CCCCO4)n3)CCOC2)cc1` (configuration not stated), the cytotoxicity at 10 µM was -1.54%.

As for `CCCc1nc(C)cc(N2CCC3(CCC(=O)N(C4CC4)C3)CC2)n1`, the cytotoxicity at 10 µM is -5.31%.

For `Cc1nncn1CCN1C(=O)CC2(CCCC2)CC1=O`, the cytotoxicity at 10 µM is -0.745%.

On to `CC1=NOC(C(=O)N2CCC(O)(c3ccc4nc(C)ccc4c3)CC2)C1` (configuration not stated), for which the cytotoxicity at 10 µM is 2.12%.

Take `Cc1csc(CNC(=O)N2CCCC(c3nncn3C)C2)n1` (configuration not stated): the cytotoxicity at 10 µM is -18.3%.

Consider `Cc1ccoc1C(=O)NCc1ccnc(OCC(F)(F)F)c1`, for which the cytotoxicity at 10 µM was -7.8%.

For `CC(NC(=O)NCCCc1n[nH]c(N)c1C#N)c1ccc(F)c(F)c1` (configuration not stated), the cytotoxicity at 10 µM was -10.2%.

Regarding `CCN1CCN(c2ccc(CNC(=O)c3sccc3C)cn2)CC1`, the cytotoxicity at 10 µM was -17.8%.

As to `CCn1cc(NC(=O)NCCc2ccc3c(c2)OCO3)cn1`, the cytotoxicity at 10 µM is 2.04%.

As for `COc1ncccc1C(=O)N1CCCC1c1c(C)nn(C)c1Cl` (configuration not stated), the cytotoxicity at 10 µM is -9.35%.

With `Cc1cc(C(=O)N2CCCC(n3cncn3)C2)on1` (configuration not stated), the cytotoxicity at 10 µM is -22.5%.

Take `NC(=O)C1CCCN1c1cc(N2CCc3ccccc3C2)ncn1` (configuration not stated): the cytotoxicity at 10 µM is -0.918%.

For `Cc1nc(CN2CCCN(C(=O)C3(C#N)CCCCC3)CC2)cs1`, the cytotoxicity at 10 µM was -9.98%.

With `O=S(=O)(C1CC1)N1CCO[C@@H]2CN(Cc3cccs3)C[C@@H]2C1`, the cytotoxicity at 10 µM is -154%.

On to `O=C1COC2(CCN(c3ccccn3)CC2)CN1`, for which the cytotoxicity at 10 µM was 9.52%.

Turning to `CS(=O)(=O)N1CC[C@]2(C[C@H](Oc3ccccn3)CO2)C1`, the cytotoxicity at 10 µM was -116%.

Turning to `CCc1cnc(N2CC[C@H]3[C@@H]2CCC(=O)N3c2cccnc2)nc1`, the cytotoxicity at 10 µM is 10.4%.

In the case of `Cc1noc([C@@H]2C[C@@H]3CCN(CC4CCOCC4)C[C@H]3O2)n1`, the cytotoxicity at 10 µM was -130%.

Consider `CC(C)Nc1nc(O)cc(C2CC(=O)N(Cc3ccccn3)C2)n1` (configuration not stated), for which the cytotoxicity at 10 µM is -16.9%.

`CCc1cnc(N2CC[C@@H]3CN(CCC(C)C)S(=O)(=O)[C@@H]3CC2)nc1`: the cytotoxicity at 10 µM is 2.38%.

Turning to `Cc1ccc(N[C@@H]2CN(Cc3cc(C)on3)C[C@@H]3CCCO[C@@H]32)nn1`, the cytotoxicity at 10 µM was -0.113%.

On to `Fc1cnc(N2CCCn3c(nnc3Cn3cccc3)C2)nc1`, for which the cytotoxicity at 10 µM was -134%.

As for `CCN(C)S(=O)(=O)N1C[C@H]2CC[C@@H](C1)N(Cc1cscn1)C2=O`, the cytotoxicity at 10 µM was found to be 11%.
